Assay results from ChEMBL document CHEMBL2203123, “Synthesis and biological evaluation of some hydrazone derivatives as new anticandidal and anticancer agents” (Eur J Med Chem, 2012).
Values after ≈ are worked out from the molar mass of the structure shown.

Columns and labels:
Salmonella typhimurium [1] = assay: Genotoxicity against Salmonella typhimurium TA98 assessed as fold increase in revertants at 0.156 mg/ml after 90 mins by Ames MPF test in presence of S9 fraction relative to baseline; format: toxicity, organism-based; settings: salmonella enterica subsp. enterica serovar typhimurium, s9, 1.5 h
How it was run: (§1)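 Ames MPF fluctuation test, TA98 and TA100: overnight cultures reincubated 90 min, then exposed 90 min at 37 °C to compounds at 0.156-5 mg/mL (in DMSO) with or without 4.5% v/v S9; indicator medium added, 48 wells per sample scored yellow after 48 h, triplicate. Fold over baseline = mean positive wells / (mean of DMSO control + 1 SD).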

Salmonella typhimurium [2] = assay: Genotoxicity against Salmonella typhimurium TA100 assessed as fold increase in revertants at 5 mg/ml after 90 mins by Ames MPF test in presence of S9 fraction relative to baseline; format: toxicity, organism-based; settings: salmonella enterica subsp. enterica serovar typhimurium, s9, 1.5 h; how it was run: as §1
Salmonella typhimurium [3] = assay: Genotoxicity against Salmonella typhimurium TA100 assessed as fold increase in revertants at 0.3125 mg/ml after 90 mins by Ames MPF test in presence of S9 fraction relative to baseline; format: toxicity, organism-based; settings: salmonella enterica subsp. enterica serovar typhimurium, s9, 1.5 h; how it was run: as §1
[4] = Genotoxicity against Salmonella typhimurium TA1535/pSK1002 assessed as induction ratio at 1.25 mg/ml by umuC assay in absence of S9 fraction; format: toxicity, organism-based; settings: salmonella enterica subsp. enterica serovar typhimurium, Salmonella typhimurium TA1535/pSK1002 without S9 fraction
How it was run: (§2)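 umuC Easy CS: TA1535/pSK1002 grown overnight in ampicillin TG medium at 37 °C, then exposed 2 h at 37 °C to compounds at 5, 2.5, 1.25, 0.63 mg/mL with or without S9. Diluted into fresh medium for 2 h growth (OD600), then β-galactosidase with ONPG 30 min at 28 °C, OD420. Positive controls 2-aminoanthracene (+S9), […] (−S9).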

Salmonella typhimurium [5] = assay: Genotoxicity against Salmonella typhimurium TA100 assessed as fold increase in revertants at 2.5 mg/ml after 90 mins by Ames MPF test in absence of S9 fraction relative to baseline; format: toxicity, organism-based; settings: salmonella enterica subsp. enterica serovar typhimurium, 1.5 h; how it was run: as §1
Salmonella typhimurium [6] = assay: Genotoxicity against Salmonella typhimurium TA1535/pSK1002 assessed as growth factor ratio at 2.5 mg/ml by umuC assay in presence of S9 fraction; format: toxicity, organism-based; settings: salmonella enterica subsp. enterica serovar typhimurium; how it was run: as §2
Salmonella typhimurium [7] = assay: Genotoxicity against Salmonella typhimurium TA1535/pSK1002 assessed as growth factor ratio at 1.25 mg/ml by umuC assay in absence of S9 fraction; format: toxicity, organism-based; settings: salmonella enterica subsp. enterica serovar typhimurium; how it was run: as §2
Salmonella typhimurium [8] = assay: Genotoxicity against Salmonella typhimurium TA98 assessed as fold increase in revertants at 0.156 mg/ml after 90 mins by Ames MPF test in absence of S9 fraction relative to baseline; format: toxicity, organism-based; settings: salmonella enterica subsp. enterica serovar typhimurium, 1.5 h; how it was run: as §1
Salmonella typhimurium [9] = assay: Genotoxicity against Salmonella typhimurium TA1535/pSK1002 assessed as growth factor ratio at 5 mg/ml by umuC assay in absence of S9 fraction; format: toxicity, organism-based; settings: salmonella enterica subsp. enterica serovar typhimurium; how it was run: as §2
A549 = assay: Cytotoxicity against human A549 cells after 24 hrs by XTT assay; format: functional, cell-based; settings: A549, 24 h
How it was run: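 A549 cells in RPMI 1640 with 10% fetal calf serum, penicillin/streptomycin, 37 °C, 5% CO2; 20,000 cells/well seeded, after 24 h exposed to compounds at 0.00316 µM-10 mM for 24 h. XTT mitochondrial activity read at 480 nm (reference 680 nm) after 3 h; % inhibition per concentration, IC50 by non-linear regression.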

Salmonella typhimurium [10] = assay: Genotoxicity against Salmonella typhimurium TA100 assessed as fold increase in revertants at 0.156 mg/ml after 90 mins by Ames MPF test in presence of S9 fraction relative to baseline; format: toxicity, organism-based; settings: salmonella enterica subsp. enterica serovar typhimurium, s9, 1.5 h; how it was run: as §1
Salmonella typhimurium [11] = assay: Genotoxicity against Salmonella typhimurium TA98 assessed as fold increase in revertants at 5 mg/ml after 90 mins by Ames MPF test in presence of S9 fraction relative to baseline; format: toxicity, organism-based; settings: salmonella enterica subsp. enterica serovar typhimurium, s9, 1.5 h; how it was run: as §1
Salmonella typhimurium [12] = assay: Genotoxicity against Salmonella typhimurium TA98 assessed as fold increase in revertants at 2.5 mg/ml after 90 mins by Ames MPF test in presence of S9 fraction relative to baseline; format: toxicity, organism-based; settings: salmonella enterica subsp. enterica serovar typhimurium, s9, 1.5 h; how it was run: as §1
Salmonella typhimurium [13] = assay: Genotoxicity against Salmonella typhimurium TA98 assessed as fold increase in revertants at 0.625 mg/ml after 90 mins by Ames MPF test in presence of S9 fraction relative to baseline; format: toxicity, organism-based; settings: salmonella enterica subsp. enterica serovar typhimurium, s9, 1.5 h; how it was run: as §1
Salmonella typhimurium [14] = assay: Genotoxicity against Salmonella typhimurium TA98 assessed as fold increase in revertants at 0.625 mg/ml after 90 mins by Ames MPF test in absence of S9 fraction relative to baseline; format: toxicity, organism-based; settings: salmonella enterica subsp. enterica serovar typhimurium, 1.5 h; how it was run: as §1
Salmonella typhimurium [15] = assay: Genotoxicity against Salmonella typhimurium TA1535/pSK1002 assessed as growth factor ratio at 0.63 mg/ml by umuC assay in absence of S9 fraction; format: toxicity, organism-based; settings: salmonella enterica subsp. enterica serovar typhimurium; how it was run: as §2
[16] = Genotoxicity against Salmonella typhimurium TA1535/pSK1002 assessed as induction ratio at 5 mg/ml by umuC assay in presence of S9 fraction; format: toxicity, organism-based; settings: salmonella enterica subsp. enterica serovar typhimurium, Salmonella typhimurium TA1535/pSK1002 with S9 fraction; how it was run: as §2
Salmonella typhimurium [17] = assay: Genotoxicity against Salmonella typhimurium TA1535/pSK1002 assessed as growth factor ratio at 2.5 mg/ml by umuC assay in absence of S9 fraction; format: toxicity, organism-based; settings: salmonella enterica subsp. enterica serovar typhimurium; how it was run: as §2
[18] = Genotoxicity against Salmonella typhimurium TA1535/pSK1002 assessed as induction ratio at 1.25 mg/ml by umuC assay in presence of S9 fraction; format: toxicity, organism-based; settings: salmonella enterica subsp. enterica serovar typhimurium, Salmonella typhimurium TA1535/pSK1002 with S9 fraction; how it was run: as §2
Candida parapsilosis = assay: Antifungal activity against Candida parapsilosis NRRL Y-12696 after 24 hrs by microdilution susceptibility assay; format: functional; settings: Lodderomyces parapsilosis, NRRL Y-12696, 24 h
How it was run: (§3)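 Broth microdilution in Mueller Hinton Broth, compounds from DMSO stocks diluted serially; inocula standardized to 10^6 CFU/mL (McFarland 0.5) from overnight MHB cultures. Plates held 37 °C for 24 h; MIC taken as first well without turbidity, aided by 1% tetrazolium violet added for 3 h at 37 °C. Ketoconazole reference.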

Salmonella typhimurium [19] = assay: Genotoxicity against Salmonella typhimurium TA100 assessed as fold increase in revertants at 5 mg/ml after 90 mins by Ames MPF test in absence of S9 fraction relative to baseline; format: toxicity, organism-based; settings: salmonella enterica subsp. enterica serovar typhimurium, 1.5 h; how it was run: as §1
Cyberlindnera jadinii = assay: Antifungal activity against Candida utilis NRRL Y-900 after 24 hrs by microdilution susceptibility assay; format: functional; settings: Williopsis jadinii, NRRL Y-900, 24 h; how it was run: as §3
Salmonella typhimurium [20] = assay: Genotoxicity against Salmonella typhimurium TA1535/pSK1002 assessed as induction ratio at 2.5 mg/ml by umuC assay in presence of S9 fraction; format: toxicity, organism-based; settings: salmonella enterica subsp. enterica serovar typhimurium; how it was run: as §2
Salmonella typhimurium [21] = assay: Genotoxicity against Salmonella typhimurium TA98 assessed as fold increase in revertants at 5 mg/ml after 90 mins by Ames MPF test in absence of S9 fraction relative to baseline; format: toxicity, organism-based; settings: salmonella enterica subsp. enterica serovar typhimurium, 1.5 h; how it was run: as §1
[22] = Genotoxicity against Salmonella typhimurium TA1535/pSK1002 assessed as induction ratio at 5 mg/ml by umuC assay in absence of S9 fraction; format: toxicity, organism-based; settings: salmonella enterica subsp. enterica serovar typhimurium, Salmonella typhimurium TA1535/pSK1002 without S9 fraction; how it was run: as §2
Candida albicans = assay: Antifungal activity against Candida albicans ATCC 10231 after 24 hrs by microdilution susceptibility assay; format: functional; settings: ATCC 10231, 24 h; how it was run: as §3
Salmonella typhimurium [23] = assay: Genotoxicity against Salmonella typhimurium TA1535/pSK1002 assessed as growth factor ratio at 0.63 mg/ml by umuC assay in presence of S9 fraction; format: toxicity, organism-based; settings: salmonella enterica subsp. enterica serovar typhimurium; how it was run: as §2

Row | Structure (SMILES) | fold change (FC) (Salmonella typhimurium [1]) | fold change (FC) (Salmonella typhimurium [2]) | fold change (FC) (Salmonella typhimurium [3]) | fold induction at 1.25 mg/ml [4] | fold change (FC) (Salmonella typhimurium [5]) | Ratio (Salmonella typhimurium [6]) | Ratio (Salmonella typhimurium [7]) | fold change (FC) (Salmonella typhimurium [8]) | Ratio (Salmonella typhimurium [9]) | IC50 (A549) [mM] | fold change (FC) (Salmonella typhimurium [10]) | fold change (FC) (Salmonella typhimurium [11]) | fold change (FC) (Salmonella typhimurium [12]) | fold change (FC) (Salmonella typhimurium [13]) | fold change (FC) (Salmonella typhimurium [14]) | Ratio (Salmonella typhimurium [15]) | fold induction at 5 mg/ml [16] | Ratio (Salmonella typhimurium [17]) | fold induction at 1.25 mg/ml [18] | MIC (Candida parapsilosis) [µg/mL] | other results
1 | CN(C)c1ccc(/C=N/NC(=O)CSc2nnnn2C)cc1 | 0.86 | 0.26 | 0.47 | 1.13 | 1.14 | 1.992 | 1.191 | 0.32 | 2.781 | 0.1 | 0.33 | 0.86 | 1.14 | 1 | 1.59 | 0.962 | 0.379 | 1.743 | 0.67 | 500 (≈ 1570 µM) | fold change (FC) (Salmonella typhimurium [19]): 0.81; MIC (Cyberlindnera jadinii): 125 µg/mL (≈ 391 µM); Ratio (Salmonella typhimurium [20]): 0.598; fold change (FC) (Salmonella typhimurium [21]): 0; fold induction at 5 mg/ml [22]: 0.565; MIC (Candida albicans): 125 µg/mL (≈ 391 µM); Ratio (Salmonella typhimurium [23]): 1.268
2 | Cn1nnnc1SCC(=O)N/N=C/c1ccc(O)cc1 | 0.32 | 0.82 | 0.63 | 0.99 | 0.33 | 1.663 | 1.098 | 0.52 | 2.049 | > 10 | 0.63 | 0.63 | 0.53 | 0.32 | 0.13 | 1.009 | 0.419 | 1.397 | 0.699 | 1000 (≈ 3420 µM) | fold change (FC) (Salmonella typhimurium [19]): 0; MIC (Cyberlindnera jadinii): 500 µg/mL (≈ 1710 µM); Ratio (Salmonella typhimurium [20]): 0.657; fold change (FC) (Salmonella typhimurium [21]): 0.26; fold induction at 5 mg/ml [22]: 0.661; MIC (Candida albicans): 500 µg/mL (≈ 1710 µM); Ratio (Salmonella typhimurium [23]): 1.13
3 | COc1ccc(/C=N/NC(=O)CSc2nnnn2C)cc1 | 0.42 | 0.5 | 0.77 | 1.12 | 0.6 | 1.83 | 1.137 | 0.16 | 1.99 | > 10 | 0.46 | 0.84 | 0.53 | 0.32 | 0.65 | 1.028 | 0.568 | 1.166 | 0.769 | 250 (≈ 816 µM) | fold change (FC) (Salmonella typhimurium [19]): 0.5; MIC (Cyberlindnera jadinii): 250 µg/mL (≈ 816 µM); Ratio (Salmonella typhimurium [20]): 0.681; fold change (FC) (Salmonella typhimurium [21]): 0.33; fold induction at 5 mg/ml [22]: 0.763; MIC (Candida albicans): 500 µg/mL (≈ 1630 µM); Ratio (Salmonella typhimurium [23]): 1.117
4 | Cn1nnnc1SCC(=O)N/N=C/c1ccccc1[N+](=O)[O-] | 1 | 1.7 | 1.08 | 1.51 | 0.67 | 0.922 | 1.022 | 1.63 | 1.281 | 1.6 | 1.35 | 1.11 | 2.22 | 1.78 | 1.47 | 1.068 | 1.19 | 1.03 | 1.18 | 500 (≈ 1560 µM) | fold change (FC) (Salmonella typhimurium [19]): 1.33; MIC (Cyberlindnera jadinii): 250 µg/mL (≈ 778 µM); Ratio (Salmonella typhimurium [20]): 1.014; fold change (FC) (Salmonella typhimurium [21]): 1.14; fold induction at 5 mg/ml [22]: 1.43; MIC (Candida albicans): 500 µg/mL (≈ 1560 µM); Ratio (Salmonella typhimurium [23]): 0.969
5 | Cn1nnnc1SCC(=O)N/N=C/c1ccccc1F | 0.29 | 0.58 | 0.51 | 1.02 | 0.17 | 1.699 | 1.084 | 0.64 | 3.877 | 9 | 0.66 | 1.14 | 1.57 | 1 | 0.64 | 1.045 | 0.284 | 1.559 | 0.548 | 1000 (≈ 3400 µM) | fold change (FC) (Salmonella typhimurium [19]): 0.17; MIC (Cyberlindnera jadinii): 125 µg/mL (≈ 425 µM); Ratio (Salmonella typhimurium [20]): 0.352; fold change (FC) (Salmonella typhimurium [21]): 1.59; fold induction at 5 mg/ml [22]: 0.321; MIC (Candida albicans): 250 µg/mL (≈ 849 µM); Ratio (Salmonella typhimurium [23]): 0.935
